Data: ChEMBL document CHEMBL3612041, “Combating highly resistant emerging pathogen Mycobacterium abscessus and Mycobacterium tuberculosis with novel salicylanilide esters and carbamates” (Eur J Med Chem, 2015)
Values after ≈ are worked out from the molar mass of the structure shown.

Tests used:
[1] = system: Mycobacteroides abscessus; test: Antimycobacterial activity against Mycobacterium abscessus ATCC 19977 after 7 days by serial dilution method; type: functional
Summary of the method: (§1)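 Serial dilution in in-house Sula semisynthetic medium, pH 6.5. Compounds added as DMSO solutions at 10 doses, final 0.05–100 µg/mL. Incubation at 37 °C, 7 days for M. abscessus and 28 days for M. tuberculosis strains. MIC taken as the lowest concentration giving visible growth inhibition, confirmed by CFU on drug-free Löwenstein-Jensen medium after further equal incubation. Repeated at least twice.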

[2] = system: Mycobacterium tuberculosis; test: Antimycobacterial activity against Mycobacterium tuberculosis H37Rv ATCC 27294 after 28 days by serial dilution method; type: functional; conditions: for MIC: Mycobacterium tuberculosis, H37Rv ATCC 27294, 672 h; summary of the method: as §1
[3] = Solubility of the compound in RPMI-1640/Sula media by spectrophotometric analysis; type: physicochemical
Summary of the method: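 Solubility measured under assay conditions in RPMI and Sula media with 1 v/v% DMSO. Undissolved compound removed on a PVDF filter. 120 µL filtrate mixed with 80 µL acetonitrile, and concentration measured spectrophotometrically.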

[4] = system: MONO-MAC-6; test: Cytostatic activity against human MONO-MAC-6 cells assessed as cell viability after 16 hrs by MTT assay; type: cell-based; conditions: MONO-MAC-6, 16 h
Summary of the method: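 MonoMac6 cells kept in RPMI-1640 with 10% FCS, 2 mM L-glutamine and gentamycin at 37 °C, 5% CO2. Cells plated 10⁵ per well and treated after 24 h for 16 h in serum-free RPMI (1.0 v/v% DMSO), 5×10⁻² to 10² µM. MTT at 367 µg/mL final for 3.5 h, crystals dissolved in DMSO, OD540 minus OD620. Cytotoxicity % versus untreated control fitted sigmoidally for IC50. Two independent experiments, 4–8 parallels.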

[5] = Selectivity index, ratio of IC50 for human MONO-MAC-6 cells to MIC for Mycobacterium abscessus ATCC 19977; type: toxicity; conditions: read-out: Selectivity Index
[6] = Selectivity index, ratio of IC50 for human MONO-MAC-6 cells to MIC for Mycobacterium tuberculosis H37Rv ATCC 27294; type: toxicity; conditions: read-out: Selectivity Index
[7] = Retention time of the compound in DMSO at 0.75 mg/ml measured at 0 min by RP-HPLC analysis; type: physicochemical; conditions: 0 h
Summary of the method: (§2)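 Stability in DMSO at 0.75 mg/ml, monitored by RP-HPLC on a C18 4.6×150 mm column. Gradient 0–100% B (A: 0.1% TFA in water; B: 0.1% TFA in acetonitrile-water 80:20), 1 ml/min, ambient temperature. Sampled at 0 min and after 29 h, detection at 280 or 220 nm.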

[8] = Retention time of the compound in DMSO at 0.75 mg/ml measured after 29 hrs by RP-HPLC analysis; type: physicochemical; summary of the method: as §2
[9] = Retention time of the compound in serum-free RPMI-1640 medium containing 10% DMSO at 0.5 mg/ml after 5 hrs by RP-HPLC analysis; type: physicochemical
Summary of the method: (§3)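 Stability in serum-free RPMI-1640 with 10% DMSO at 0.5 mg/ml, monitored by RP-HPLC on a C18 column. Gradient of 0.1% TFA water/acetonitrile-water, 1 ml/min, ambient temperature. Peaks identified by ESI-MS.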

[10] = Half life of the compound in serum-free RPMI-1640 medium at 0.75 mg/ml by RP-HPLC analysis; type: ADME
[11] = Retention time of the compound in serum-free RPMI-1640 medium containing 10% DMSO at 0.5 mg/ml after 30 mins by RP-HPLC analysis; type: physicochemical; conditions: 0.5 h; summary of the method: as §3
[12] = system: Mycobacteroides abscessus; test: Potency index, ratio of ciprofloxacin MIC to compound MIC for Mycobacterium abscessus ATCC 19977; type: functional
[13] = system: Mycobacteroides abscessus; test: Potency index, ratio of gentamicin MIC to compound MIC for Mycobacterium abscessus ATCC 19977; type: functional
[14] = Drug level in serum-free RPMI-1640 medium treated with [4-bromo-2-[[4-(trifluoromethyl)phenyl]carbamoyl]phenyl] 5-chloropyrazine-2-carboxylate at 0.75 mg/ml after 29 hrs by ESI-MS spectra analysis; type: physicochemical
[15] = Mycobacteroides abscessus, ATCC 19977, 168 h

| Compound | Activity [1] [CFU] | MIC [1, 15] [µM] | Activity [2] [CFU] | MIC [2] [µM] | solubility [3] [µM] | IC50 [4] [µM] | selectivity ratio [5] | selectivity ratio [6] | Retention_time [7] [min] | Retention_time [8] [min] | Retention_time [9] [min] | half-life at 0.75 mg/ml [10] [h] | Retention_time [11] [min] | Ratio [12] | Ratio [13] | Drug metabolism [14] | MIC [1] [µM] |
| --- | --- | --- | --- | --- | --- | --- | --- | --- | --- | --- | --- | --- | --- | --- | --- | --- | --- |
| NNC(=O)c1ccncc1 [ISONIAZID] | 26 | 292 (≈ 40 µg/mL) | 0 | 1.17 (≈ 0.16 µg/mL) | – | – | – | – | – | – | – | – | – | – | – | – | – |
| O=C(Oc1ccc(Br)cc1C(=O)Nc1ccc(C(F)(F)F)cc1)c1cnc(Cl)cn1 | 0 | 5 (≈ 2.5 µg/mL) | 0 | 1 (≈ 0.501 µg/mL) | < 100 | 1.1 | 0.2 | 1.1 | 24 | 24 | 24 | 3.7 | 24 | – | – | – | – |
| O=C(Oc1ccc(Cl)cc1C(=O)Nc1ccc(Cl)c(Cl)c1)c1cnc(Cl)cn1 | 0 | 1.1 (≈ 0.503 µg/mL) | 10 | 1.1 (≈ 0.503 µg/mL) | < 100 | 10.1 | 9.2 | 9.2 | – | – | – | – | – | – | – | – | – |
| O=C(NCCCCl)Oc1ccc(Cl)cc1C(=O)Nc1ccc(Cl)c(Cl)c1 | 0 | 1.2 (≈ 0.523 µg/mL) | 0 | 2.3 (≈ 1 µg/mL) | < 50 | 2.5 | 2.1 | 1.1 | – | – | – | – | – | – | – | – | – |
| O=C(Oc1ccc(Br)cc1C(=O)Nc1ccc(Cl)c(Cl)c1)c1cnc(Cl)cn1 | 0 | 1 (≈ 0.502 µg/mL) | 1 | 2 (≈ 1 µg/mL) | < 100 | 5.7 | 5.7 | 2.9 | – | – | – | – | – | – | – | – | – |
| O=C(Nc1ccc(Cl)c(Cl)c1)c1cc(Br)ccc1O | 0 | 7 (≈ 2.53 µg/mL) | 2 | 1.4 (≈ 0.505 µg/mL) | < 100 | 3.5 | 0.5 | 2.5 | – | – | – | – | – | – | – | – | – |
| O=C(NCCCCl)Oc1ccc(Cl)cc1C(=O)Nc1ccc(C(=O)c2ccccc2)cc1 | 0 | 42.5 (≈ 20 µg/mL) | 3 | 8.5 (≈ 4.01 µg/mL) | < 50 | 16.1 | 0.4 | 1.9 | – | – | – | – | – | – | – | – | – |
| O=C(NCCCl)Oc1ccc(Cl)cc1C(=O)Nc1ccc(Cl)c(Cl)c1 | 0 | 1.2 (≈ 0.507 µg/mL) | 2 | 1.2 (≈ 0.507 µg/mL) | < 50 | 4.6 | 3.8 | 3.8 | – | – | – | – | – | – | – | – | – |
| O=C(NCCCl)Oc1ccc(Br)cc1C(=O)Nc1ccc(C(F)(F)F)cc1 | 0 | 4.3 (≈ 2 µg/mL) | 0 | 0.4 (≈ 0.186 µg/mL) | < 50 | 9.3 | 2.2 | 23.3 | – | – | – | – | – | – | – | – | – |
| O=C(NCCCl)Oc1ccc(Cl)cc1C(=O)Nc1ccc(C(=O)c2ccccc2)cc1 | 0 | 43.6 (≈ 19.9 µg/mL) | 2 | 8.7 (≈ 3.98 µg/mL) | < 50 | 37.8 | 0.9 | 4.3 | – | – | – | – | – | – | – | – | – |
| O=C(Nc1ccc(Cl)c(Cl)c1)c1cc(Cl)ccc1O | 0 | 3.2 (≈ 1.01 µg/mL) | 2 | 1.6 (≈ 0.507 µg/mL) | < 100 | 3.6 | 1.1 | 2.3 | – | – | – | – | – | – | – | – | – |
| O=C(NCCCl)Oc1ccc(Br)cc1C(=O)Nc1ccc(C(=O)c2ccccc2)cc1 | 0 | 40 (≈ 20.1 µg/mL) | 2 | 8 (≈ 4.01 µg/mL) | < 50 | 24.9 | 0.6 | 3.1 | – | – | – | – | – | – | – | – | – |
| O=C(NCCCCl)Oc1ccc(Br)cc1C(=O)Nc1ccc(C(=O)c2ccccc2)cc1 | 0 | 38.9 (≈ 20.1 µg/mL) | 2 | 8.7 (≈ 4.49 µg/mL) | < 50 | 12.6 | 0.3 | 1.4 | – | – | – | – | – | – | – | – | – |
| O=C(NCCCCl)Oc1ccc(Br)cc1C(=O)Nc1ccc(Cl)c(Cl)c1 | 0 | 2.1 (≈ 1.01 µg/mL) | 2 | 0.4 (≈ 0.192 µg/mL) | < 50 | 9.5 | 4.5 | 23.8 | – | – | – | – | – | – | – | – | – |
| O=C(c1ccccc1)c1ccc(NC(=O)c2cc(Br)ccc2O)cc1 | 0 | 25.3 (≈ 10 µg/mL) | 2 | 12.7 (≈ 5.03 µg/mL) | < 50 | 21.8 | 0.9 | 1.7 | – | – | – | – | – | – | – | – | – |
| O=C(NCCCCl)Oc1ccc(Cl)cc1C(=O)Nc1ccc(C(F)(F)F)cc1 | 0 | 0.2 (≈ 0.087 µg/mL) | 1 | 0.5 (≈ 0.218 µg/mL) | < 50 | 8.8 | 44 | 17.6 | – | – | – | – | – | 15 | 53 | – | – |
| O=C(NCCCl)Oc1ccc(Br)cc1C(=O)Nc1ccc(Cl)c(Cl)c1 | 0 | 0.2 (≈ 0.0933 µg/mL) | 2 | 0.2 (≈ 0.0933 µg/mL) | < 50 | 6.9 | 34.5 | 34.5 | – | – | – | – | – | 15 | 53 | – | – |
| O=C(NCCCl)Oc1ccc(Cl)cc1C(=O)Nc1ccc(C(F)(F)F)cc1 | 0 | 1.2 (≈ 0.505 µg/mL) | 1 | 0.5 (≈ 0.211 µg/mL) | < 50 | 7.6 | 6.3 | 15.2 | – | – | – | – | – | – | – | – | – |
| O=C(O)c1cn(C2CC2)c2cc(N3CCNCC3)c(F)cc2c1=O [CIPROFLOXACIN] | – | 3 (≈ 0.994 µg/mL) | – | – | – | – | – | – | – | – | – | – | – | – | – | – | – |
| CCCNC(=O)Oc1ccc(Cl)cc1C(=O)Nc1ccc(C(=O)c2ccccc2)cc1 | 0 | 22.9 (≈ 10 µg/mL) | 3 | 9.2 (≈ 4.02 µg/mL) | < 50 | 18.7 | 0.8 | 2 | – | – | – | – | – | – | – | – | – |
| CCCNC(=O)Oc1ccc(Cl)cc1C(=O)Nc1ccc(Cl)c(Cl)c1 | 0 | 1.3 (≈ 0.522 µg/mL) | 0 | 0.2 (≈ 0.0803 µg/mL) | < 50 | 7 | 5.4 | 35 | – | – | – | – | – | – | – | – | – |
| O=C(NCCCCl)Oc1ccc(Br)cc1C(=O)Nc1ccc(C(F)(F)F)cc1 | 0 | 0.2 (≈ 0.0959 µg/mL) | 8 | 1 (≈ 0.48 µg/mL) | < 50 | 5.7 | 28.5 | 5.7 | 22.6 | 22.6 | – | 0.183 | 22.6 | 15 | 53 | – | – |
| O=C(O)c1cnc(Cl)cn1 | – | > 633 | – | > 633 | < 500 | – | – | – | – | – | 12.3 | – | – | – | – | metabolite_detected | – |
| O=C(Oc1ccc(Cl)cc1C(=O)Nc1ccc(C(F)(F)F)cc1)c1cnc(Cl)cn1 | 0 | 5.5 (≈ 2.51 µg/mL) | 3 | 1.1 (≈ 0.502 µg/mL) | < 100 | 1.1 | 0.2 | 1 | – | – | – | – | – | – | – | – | – |
| GENTAMICIN | – | – | – | – | – | – | – | – | – | – | – | – | – | – | – | – | 10.5 |
| O=C(c1ccccc1)c1ccc(NC(=O)c2cc(Cl)ccc2O)cc1 | 0 | 28.5 (≈ 10 µg/mL) | 3 | 14.2 (≈ 5 µg/mL) | < 50 | 48 | 1.7 | 3.4 | – | – | – | – | – | – | – | – | – |
| O=C(Nc1ccc(C(F)(F)F)cc1)c1cc(Cl)ccc1O | 0 | 3.2 (≈ 1.01 µg/mL) | 0 | 1.6 (≈ 0.505 µg/mL) | – | 5.3 | – | – | – | – | – | – | – | – | – | – | – |
